Source: PubChem BioAssay
CHOP inh – inhibitors of CHOP induction in ER stress response. AID 2732. inhibition, % at 10 µM. 220,000 compounds, 3.8% hits. CHO-K1 CHOP-promoter luciferase, tunicamycin-induced, 15-18 h;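 active means compounds that reduced the stress-induced luciferase reporter signal by more than about 70% of percent inhibition, limit read from the data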;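 further: 0% = tunicamycin plus vehicle and 100% = wells without tunicamycin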
Rad51 HR inh – blocks human Rad51 in homologous recombination; 200,000 compounds, 0.085% hits; inhibition, % at 10 µM; Q06609; hRad51 DNA strand exchange, fluorescence dequenching;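 active means inhibition above 40% at the single screening dose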;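 further: 0% = DMSO control wells and 100% = blanks with heterologous ssDNA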
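Material: Human Rad51 nucleoprotein filaments preassembled on unlabelled ssDNA | Also added: Labelled 47-mer dsDNA for strand exchange | Dosing: Single dose, 10 µM final compound | Schedule: 30-min compound preincubation and 15-min exchange, both room temperature | Technique: Fluorescence dequenching at 485/520 nm | Measure: Percent inhibition relative to plate controls and blanks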
PKD1 inh – inhibitors of human PKD1 kinase | Q15139 | PKD1 kinase fluorescence polarization assay | inhibition, % (no concentration beside the values) | 200,000 compounds, 0.056% hits | AID 797
Arbovirus anti – antivirals against arbovirus infection; arbovirus infection cell-based antiviral screen; inhibition, % at 10 µM; 200,000 compounds, 0.37% hits; AID 1251; in the data active means inhibition above about 30%
Lmaj promast – inhibitors of Leishmania major promastigote growth. inhibition, % at 10 µM. 200,000 compounds, 9% hits. AID 1063. Leishmania major promastigotes, resazurin fluorescence viability;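 further: promastigotes grown with compound for 44 hours at 28 °C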
Wee1 stabilizer – blocks degradation of human Wee1 kinase; AID 1321; P30291; 220,000 compounds, 1.2% hits; reporter increase, % at 5 µM; HeLa Luc-Wee1K328M stability, luciferase luminescence; 100% = proteasome inhibitor MG132 effect;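 active means activation above the mean of all tested compounds plus 3 SD, set per screening run, cut at about 8.8% in these data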;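 further: cells exposed to compound for 20 h before luminescence read; 0% = DMSO alone and 100% = MG132 at 30 µM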
Target sequence (P30291 whole entry K328M): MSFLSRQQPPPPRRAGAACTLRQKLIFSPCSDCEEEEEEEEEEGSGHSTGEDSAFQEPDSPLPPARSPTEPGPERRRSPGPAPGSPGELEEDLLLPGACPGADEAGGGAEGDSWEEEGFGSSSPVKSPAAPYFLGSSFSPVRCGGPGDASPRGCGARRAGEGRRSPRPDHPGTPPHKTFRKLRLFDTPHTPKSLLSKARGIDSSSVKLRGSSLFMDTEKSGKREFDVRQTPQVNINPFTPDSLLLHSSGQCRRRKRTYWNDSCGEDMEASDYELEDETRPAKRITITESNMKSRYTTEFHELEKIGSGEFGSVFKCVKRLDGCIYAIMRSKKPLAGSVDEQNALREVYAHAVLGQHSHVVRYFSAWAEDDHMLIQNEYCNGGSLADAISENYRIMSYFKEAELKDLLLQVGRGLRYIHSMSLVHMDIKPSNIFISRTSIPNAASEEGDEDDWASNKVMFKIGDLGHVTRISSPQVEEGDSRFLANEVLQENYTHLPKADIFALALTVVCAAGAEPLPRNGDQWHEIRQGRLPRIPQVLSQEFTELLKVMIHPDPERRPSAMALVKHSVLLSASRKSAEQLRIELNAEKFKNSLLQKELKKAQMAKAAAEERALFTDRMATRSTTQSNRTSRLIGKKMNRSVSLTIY
Numbers without * were called inactive; . = no result shown. In the library only some 12% were active in any assay of this set; here they are far more common. Unless noted, no stated cut-off is given here; in the data, active means inhibition above about 50%; inactive means the rest.

SMILES | CHOP inh | Rad51 HR inh | PKD1 inh | Arbovirus anti | Lmaj promast | Wee1 stabilizer
Cc1cc(N2CCCCC2)nc(NCc2ccccc2)n1 | 25 | -2 | 4 | -20 | 75* | -3
CCOC(=O)Cc1c(C)nc2c(-c3cccc(Br)c3)cnn2c1C | 38 | 5 | -9 | 11 | -8 | 10*
Cc1cccc2c(N=O)c(O)[nH]c12 | 5 | -4 | . | . | . | 0
CCCOc1ccc(NC(=O)CC2C(=O)N(CC)C(=S)N2Cc2cccs2)cc1 (configuration not stated) | 93* | 1 | 2 | -31 | 25 | 0
Cc1n[nH]c(C)c1CCC(=O)N/N=C/c1cccc([N+](=O)[O-])c1 | -2 | -7 | -2 | 13 | 1 | 1
Cc1ccc(/C=C/C(=O)c2cc(Br)ccc2OC(=O)c2ccco2)cc1 | 21 | -14 | -11 | -24 | 87* | 0
Cc1nn(C)cc1/C=N/NC(=O)Cn1cncn1 | 1 | 0 | . | . | . | -2
S=C(NCc1cccnc1)Nc1cccc2ccccc12 | 49 | 5 | 4 | 0 | 92* | -2
COc1ccc(Nc2nnc(SCC(=O)Nc3cc(C)on3)s2)cc1 | 85* | -7 | -9 | -21 | 6 | 2
Cc1ccc2[nH]c(=O)c(C(c3nnnn3Cc3ccccc3)N3CCc4ccccc43)cc2c1 (configuration not stated) | 70* | 2 | -5 | 10 | 74* | -1
Cc1ccc(S(=O)(=O)Nc2nc3ccccc3nc2NCC2CCCO2)cc1C (configuration not stated) | 11 | . | . | . | . | 3
COc1cc(/C=C/C(=O)OCC(=O)N2CC3(C)CC2CC(C)(C)C3)ccc1O (configuration not stated) | -31 | . | -3 | 11 | 15 | 1
O=C(Cc1ccc(Cl)cc1)Nc1ncc([N+](=O)[O-])s1 | 21 | 13 | -2 | 22 | 36 | 1
CCCCCCn1nc(C(=O)Nc2nc3c(s2)CCCC3)c2ccccc2c1=O | 7 | -1 | 14 | 2 | 50* | -1
CCN(CC)S(=O)(=O)c1ccc(C)c(NC(=S)Nc2cccc(S(=O)(=O)N3CCCCCC3)c2)c1 | 54 | -4 | 0 | 2 | 92* | -2
CC(C)(C)c1ccc(C(=O)NC(=S)NCC2CCCO2)cc1 (configuration not stated) | -13 | 2 | 13 | 40* | 5 | 1
Cc1cc(/C=C2\SC(=Nc3ccccc3)NC2=O)c(C)n1-c1ccc(S(N)(=O)=O)cc1 | 92* | -13 | 8 | -2 | 3 | 2
CC(=O)c1c(C)[nH]c(C(=O)CSc2nc3ccc(C)cc3[nH]2)c1C | 51 | 5 | 2 | 10 | 92* | -3
COc1ccc(C(=O)NCc2cccnc2)cc1OC | -5 | . | 3 | -2 | 3 | -3
CCCCCOc1ccc(CN2CCOCC2)cc1Cl | -33 | 4 | 2 | -4 | 86* | 2
O=S(=O)(c1cccc(NC(=S)Nc2ccc(Br)cc2Cl)c1)N1CCOCC1 | 42 | -10 | 8 | -4 | 52* | 5
COc1cccc(NC(=O)Nc2nnc(-c3ccccc3SCc3ccccc3)s2)c1 | 62 | -12 | 4 | 2 | -1 | 2
CCCCC1(C(=O)OCC)CC(CSC(=N)N)OC1=O (configuration not stated) | 3 | . | -8 | 1 | 15 | 1
CN(C)c1nc(N)c([N+](=O)[O-])c(NCCO)n1 | 30 | 9 | 4 | 8 | -6 | 1
Cn1c(NCc2ccco2)nc2c1c(=O)n(Cc1ccc(Br)cc1)c(=O)n2C | 89* | 1 | -6 | 4 | 2 | -3
SMILES | CHOP inh | Rad51 HR inh | PKD1 inh | Arbovirus anti | Lmaj promast | Wee1 stabilizer
O=C(Nc1ccccc1F)Nc1ccccc1OC(F)F | 18 | -7 | -3 | 14 | 4 | -2
CC(=O)c1ccc(NC(=S)NCc2ccc(Cl)cc2Cl)cc1 | 69 | -3 | -5 | -2 | -4 | 6
CCOc1ccc(NC(=O)CSc2nc(C)c3c(c2C#N)CCCC3)cc1 | 18 | 4 | -6 | -10 | -6 | 0
CCOC(=O)N1CCC(N2CCN(Cc3ccccc3)C(CCO)C2)CC1 (configuration not stated) | 3 | 7 | 4 | 2 | 50* | -5
CC(=O)Nc1ccc(S(=O)(=O)Oc2cccc(/C=N/N=C3/NC(=O)C(CC(=O)O)S3)c2)cc1 (configuration not stated) | 9 | 1 | -1 | 4 | -5 | 1
N#CC1=C(N)Oc2cc(Nc3ccccc3)ccc2C1c1ccncc1 (configuration not stated) | -16 | -7 | -6 | -37 | 22 | -2
Cc1ccccc1Nc1c(-c2ccncc2)nc2ccc(Br)cn12 | 2 | 8 | 2 | -22 | 96* | -2
O=C(Oc1c(Cl)cc(Cl)c2cccnc12)c1ccco1 | 43 | . | 2 | -16 | 98* | 1
C=CCOC(=O)c1ccc(-n2cnc(C)n2)nc1 | -15 | -8 | -3 | -3 | 4 | -2
CC(OCC(O)CN(C)CCOc1ccccc1)c1ccc(Cl)cc1 (configuration not stated) | 35 | -7 | -8 | -20 | 99* | 4
COc1ccc(O)c(-c2c(-c3ccc(Cl)cc3)n[nH]c2C)c1 | 31 | 5 | 0 | 10 | 25 | -1
c1cc2c(cc1CN1CCOCC1)OCO2 | 9 | -2 | -10 | 10 | 0 | -2
CCN1C=C(Cc2cccs2)C2=C(C1)C(c1cccs1)C(C#N)=C(N)O2 (configuration not stated) | 8 | -6 | -6 | -2 | 55* | -3
Cc1cc(C(=O)Cn2c(CO)nc3ccccc32)c(C)n1C | -2 | -2 | . | . | . | 1
CCOC(=O)C1CCN(C(=O)Nc2cc(Cl)cc(Cl)c2)CC1 | 12 | 12 | . | . | . | -4
O=C(CSc1ccc(Cl)cc1)Nc1cccc(-c2nnc(-c3ccco3)o2)c1 | 42 | -2 | -2 | -10 | 45 | 2
CCn1c(C)nc2cc(C(=O)N3N=C(CCOC)CC3(O)C(F)(F)F)ccc21 (configuration not stated) | -8 | . | . | . | . | -3
Oc1ccc(/C=N/N(Cc2ccccc2)c2ccccc2)c(O)c1O | 80* | -13 | 4 | 1 | -9 | -1
O=C(C[n+]1cccc(CNC(=O)c2ccc(OC(F)F)cc2)c1)Nc1cccc(C(F)(F)F)c1 | 8 | -5 | -8 | -9 | -5 | 1
CCOC(=O)c1c(NC(=O)CC2Nc3cc(C)c(C)cc3NC2=O)sc(C)c1C (configuration not stated) | 74* | -8 | 0 | 4 | -1 | 1
Cc1c(Cl)cccc1N(CC(=O)NC1CCCCC1)S(C)(=O)=O | 22 | -6 | -7 | 0 | 1 | 1
O=C(COc1ccc(Cl)cc1)Nc1nnc(-c2ccc3c(c2)CCCC3)o1 | 87* | 1 | 3 | 8 | -3 | 4
Cc1ccc(Nc2nc(-c3sc(NC(=O)c4ccco4)nc3C)cs2)cc1 | 30 | -5 | 0 | -1 | 61* | -3
Cc1cccc(C)c1NC(=O)CSc1nc(-c2ccco2)cc(C(F)(F)F)n1 | 85* | -6 | 5 | -25 | 2 | 0
Cc1ccccc1NC(=S)N(Cc1ccccn1)Cc1ccccc1Cl | 24 | 3 | 10 | 11 | 40 | 6
CN1CCN(C(=O)NC2CCCN2S(=O)(=O)c2ccc(Cl)cc2)CC1 (configuration not stated) | 20 | 9 | -1 | 7 | -1 | -3
